Experimental data pooled from the literature.
Lines come from different studies, so protocols differ.
Target: Tyrosine-protein kinase receptor UFO (AXL, Homo sapiens, UniProt P30530)
Residues used in one study (P30530 26-894): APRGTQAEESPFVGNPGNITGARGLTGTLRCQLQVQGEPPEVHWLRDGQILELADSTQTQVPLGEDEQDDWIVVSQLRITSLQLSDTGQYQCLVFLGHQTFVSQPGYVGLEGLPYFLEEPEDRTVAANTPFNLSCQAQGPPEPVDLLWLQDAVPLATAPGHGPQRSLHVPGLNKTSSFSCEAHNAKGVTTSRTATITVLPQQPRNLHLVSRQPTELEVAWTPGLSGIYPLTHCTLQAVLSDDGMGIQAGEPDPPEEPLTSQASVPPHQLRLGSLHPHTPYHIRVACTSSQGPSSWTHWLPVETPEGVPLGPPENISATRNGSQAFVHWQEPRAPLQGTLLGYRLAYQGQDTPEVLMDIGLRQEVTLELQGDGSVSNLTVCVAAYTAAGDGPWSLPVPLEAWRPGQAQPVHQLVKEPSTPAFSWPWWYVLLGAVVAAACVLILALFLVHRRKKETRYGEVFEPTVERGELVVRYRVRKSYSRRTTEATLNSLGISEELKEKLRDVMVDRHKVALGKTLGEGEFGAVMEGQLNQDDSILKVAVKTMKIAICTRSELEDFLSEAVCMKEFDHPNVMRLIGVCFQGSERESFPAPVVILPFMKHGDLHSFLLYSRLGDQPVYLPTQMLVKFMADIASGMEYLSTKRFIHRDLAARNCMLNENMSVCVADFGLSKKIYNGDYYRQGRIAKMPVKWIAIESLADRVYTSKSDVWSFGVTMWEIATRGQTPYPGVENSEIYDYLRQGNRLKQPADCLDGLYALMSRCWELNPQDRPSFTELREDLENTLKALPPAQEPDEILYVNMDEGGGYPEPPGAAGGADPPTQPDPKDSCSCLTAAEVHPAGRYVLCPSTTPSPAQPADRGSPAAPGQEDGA

Structure (SMILES)	read-out	action	method	concentration	quantity	result
CO[C@@H]1[C@H](N(C)C(=O)c2ccccc2)C[C@H]2O[C@]1(C)n1c3ccccc3c3c4c(c5c6ccccc6n2c5c31)C(=O)NC4	enzyme activity	inhibitor	–	1 µM	inhibition	92%
CNC(=O)c1ccccc1Nc1nc(Nc2ccc(CO)cc2)ncc1Cl	enzyme activity	inhibitor	–	1 µM	remaining activity	1.13%
CNS(=O)(=O)c1ccc(Nc2ncc(C(F)(F)F)c(N3CCC[C@](C)(O)C3)n2)c(C)c1	binding	–	competition with immobilised ligand	1 µM	remaining binding	70%
COc1ccc2oc(-c3ccc4nc(N)oc4c3)c/c(=N\c3ccccc3NC(=O)CCN)c2c1	binding	–	–	1 µM	remaining binding	96%
Cc1ccc(NC(=O)c2ccnc(C(F)(F)F)c2)cc1-c1cc(OCCO)nc(N2CCOCC2)c1	binding	–	competition with immobilised ligand	1 µM	remaining binding	90%
CNC(=O)c1ccccc1Nc1nc(Nc2ccc(CO)nc2)ncc1Cl	enzyme activity	inhibitor	–	1 µM	remaining activity	2.06%
CCCCC(=O)Nc1ccc(-c2ccc3ncn(CCC)c(=O)c3c2)cn1	binding	–	competition with immobilised ligand	0.5 µM	remaining binding	95%
N#Cc1ccc(NC(=O)Nc2ccccc2)cc1	cell-free assay	–	competition with immobilised ligand	25 µM	remaining binding	100%
C[C@]1(O)CCCN(c2nc(Nc3ccc(S(=O)(=O)N[C@H]4CC[C@H](CN5CCN(c6ccc(C7CCC(=O)NC7=O)cc6F)CC5)CC4)cc3F)ncc2C(F)(F)F)C1 (some centres unmarked)	binding	–	competition with immobilised ligand	1 µM	remaining binding	40%
CS(=O)(=NC#N)c1ccccc1Nc1nc(Nc2ccc(CO)nc2)ncc1Cl (centres unmarked)	enzyme activity	inhibitor	–	1 µM	remaining activity	14.9%
CC#CC(=O)N1CCC[C@H]1c1nc(-c2ccc(C(=O)Nc3ccccn3)cc2)c2c(N)nccn12	enzyme activity	inhibitor	–	1 µM	inhibition	5%
COc1ccc2[nH]c3c4[nH]c5ccc(OC)cc5c4c4c(c3c2c1)C(=O)NC4=O	binding	–	competition with immobilised ligand	1 µM	remaining binding	30%
CS(=O)(=O)c1ccccc1Nc1nc(Nc2ccnc(CO)c2)ncc1Cl	enzyme activity	inhibitor	–	1 µM	remaining activity	4.41%
C1=C/COCc2cc(ccc2OCCN2CCCC2)Nc2nccc(n2)-c2cccc(c2)COC/1	binding	–	–	0.1 µM	remaining binding	38%
